In data set [1] the test system is MCF7. Put plainly: Induction of apoptosis in human MCF7 cells assessed as increase in Bad protein expression at 0.5 to 1 uM after 48 hrs by Western blot method. The data set is classed as functional, cell-based. The gist of the method:
(§1)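 MCF-7 cells were treated at 0, 0.125, 0.25, 0.5 or 1 μM for 48 h, washed in ice-cold PBS and lysed on ice for 20 min. Lysates were spun at 13,000 g, 4 °C. 20 μg protein was run on SDS-PAGE and blotted to PVDF, probed overnight at 4 °C with primary antibodies, then with fluorescent secondary antibodies. Band density was expressed relative to β-actin; three independent experiments.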
In general terms: A western blot detects proteins with antibodies after separation by electrophoresis.

Data set [2] has as its system Bel-7402. Put plainly: Cell cycle arrest in human Bel7402 cells assessed as accumulation at G2/M phase at 2 uM after 48 hrs by propidium iodide staining based flow cytometry (reference value: 56.61%). The data set is classed as functional.
Data set [3] in a line: Antiproliferative activity against human NCI-H460/MX20 cells after 48 hrs by MTT assay. Format: functional, cell-based. The settings on record: NCI-H460/MX20, 48 h. The gist of the method: (§2)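 Colorimetric MTT assay. KB-3-1, NCI-H460 and Bel-7404 cells were seeded at 4000 cells/well; resistant KB/CP4, NCI-H460/MX20 and Bel-7404/CP20 were seeded at 7000 cells/well. Cells were pre-incubated 24 h at 37 °C, 5% CO2, then exposed to a compound concentration series for 48 h with DMSO ≤0.25%. Absorbance read at 570 nm. Quadruplicate wells, three repeats; means ± SD.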
For orientation: Tetrazolium dyes change colour on reduction, which living cells bring about.

Data set [4] has as its system Bel-7402. Briefly: Cell cycle arrest in human Bel7402 cells assessed as accumulation at S phase at 4 uM after 48 hrs by propidium iodide staining based flow cytometry (reference value: 8.78%). Format: functional. Background: Flow cytometry measures light scatter and fluorescence of single cells or particles in a stream.
The subject of data set [5] is Mus musculus. Put plainly: Toxicity in ICR mouse xenografted with […] cells assessed as changes in body weight at 20 mg/kg/day, iv for 3 weeks measured once in 2 days during compound dosing. As to conditions: in vivo. Format: organism-based. The gist of the method:
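Mice received 1 × 10^6 tumor cells subcutaneously in the right flank: MCF-7 in male BALB/c nude mice aged six weeks, H22 in male ICR mice aged five weeks. After 7 d they were randomized (six or eight per group). Dosing was 20 mg/kg iv daily in 10% DMF/2% poloxamer/88% saline for 21 or 28 days; saline control. Body weight was recorded every 2 days.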

Data set [6] deals with MCF7. Put plainly: Induction of ROS generation in human MCF7 cells at 1 uM after 36 hrs in presence of ROS scavenger NAC by DCF-DA staining based flow cytometry. The data set is classed as functional, cell-based. The gist of the method: (§3)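 MCF-7 cells exposed to 0–1 μM compound for 36 h, with DMSO as control; one arm pre-incubated with 2.5 mM NAC. Cells then loaded with DCF-DA at 37 °C for 15 min, harvested and resuspended in PBS. Fraction of DCF-positive cells measured by flow cytometry at Ex 480/Em 525 nm.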

Data set [7] relates to MCF7. Briefly: Induction of apoptosis in human MCF7 cells assessed as late apoptotic cells at 0.125 uM after 24 hrs by Annexin-V FITC/propidium iodide staining based flow cytometry (reference value: 0.255%). Format: functional.
Data set [8] in a line: Permeability from basolateral to apical side in human Caco2 cells at 100 uM after 5 mins by HPLC method. Format: ADME, cell-based. As to conditions: caco-2, 5 min.
In data set [9] the test system is MCF7. Put plainly: Induction of apoptosis in human MCF7 cells assessed as live cells at 0.25 uM after 24 hrs by Annexin-V FITC/propidium iodide staining based flow cytometry (reference value: 97%). Format: functional.
The test system of data set [10] is H22. Briefly: Antitumor activity against […] cells xenografted in ICR mouse assessed as tumor growth inhibition at 20 mg/kg/day, iv for 3 weeks. The data set is classed as functional, organism-based. The gist of the method:
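Male ICR mice (5 weeks old) inoculated subcutaneously in the right flank with 1 × 10^6 H22 cells. After 7 d, randomized into groups of eight or six. Dosed iv 20 mg/kg daily in 10% DMF/2% poloxamer/88% saline. Cyclophosphamide 20 mg/kg iv as positive control; saline as negative control. Body weight and tumour volume (L × W²/2) every 2 days; inhibition calculated from final tumour weights.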

The test system of data set [11] is Mus musculus. Put plainly: Toxicity in Balb/c nude mouse xenografted with human MCF7 cells assessed as morphological changes in lungs at 20 mg/kg/day, iv for 4 weeks by hematoxylin and eosin staining based microscopic method. The data set is classed as organism-based. The settings on record: in vivo, 672 h. The gist of the method: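 Male BALB/c nude mice aged six weeks received 1 × 10^6 MCF-7 cells subcutaneously in the right flank. After 7 d they were randomized and dosed 20 mg/kg iv once daily in 10% DMF/2% poloxamer/88% saline; saline control. Heart, liver, spleen, lung and kidney were fixed in 4% paraformaldehyde, paraffin-embedded, sectioned at 5 μm, H&E stained and examined microscopically.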

The test system of data set [12] is MCF7. Put plainly: Antitumor activity against human MCF7 cells xenografted in Balb/c nude mouse assessed as tumor growth inhibition at 20 mg/kg/day, iv for 4 weeks relative to control. The data set is classed as functional. The settings on record: 672 h, read-out: TGI. The gist of the method:
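Six-week-old male BALB/c nude mice received 1 × 10^6 MCF-7 cells subcutaneously in the right flank. After 7 d of tumor growth, mice were randomized into groups of six. Dosing was 20 mg/kg iv once daily for 28 days in 10% DMF/2% poloxamer/88% saline. Tumor volume (L × W²/2) and body weight were recorded every 2 days. Inhibition = (1 − mean treated/control tumor weight) × 100%.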

Data set [13] has as its system MCF7. Put plainly: Induction of apoptosis in human MCF7 cells assessed as increase in Bax protein expression at 0.5 to 1 uM after 48 hrs by Western blot method. Format: functional, cell-based. The gist of the method:
as §1

Data set [14] relates to MCF7. Put plainly: Cell cycle arrest in human MCF7 cells assessed as accumulation at S phase at 0.25 uM after 48 hrs by propidium iodide staining based flow cytometry (reference value: 37.18%). The data set is classed as functional. The gist of the method:
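MCF-7 cells, 5 × 10^4 per well, seeded overnight, then exposed to 0.125–1 μM compound, or DMSO, for 48 h. Ethanol-fixed (70%, −20 °C, 12 h) and stained with PI/RNase at 37 °C for 30 min. Phase distribution determined by flow cytometry.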

Data set [15] relates to MCF7. Briefly: Cytotoxicity against human MCF7 cells at 10 to 50 uM after 24 hrs by LDH assay. The data set is classed as functional, cell-based. The gist of the method:
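Membrane integrity assay on MCF-7 and Bel-7402 cells seeded at ~5 × 10^3 per well for 24 h, then given compounds at 10, 20 or 50 μM. Culture medium collected and assayed with CytoTox-ONE LDH reagent for 10 min, followed by stop solution. Fluorescence read at Ex 560/Em 590 nm. Expressed as percentage of unstimulated cells.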

Data set [16] has as its system NCI-H460. Briefly: Antiproliferative activity against human NCI-H460 cells after 48 hrs by MTT assay. As to conditions: NCI-H460, 48 h. Format: functional, cell-based. The gist of the method: as §2
The subject of data set [17] is MCF7. Put plainly: Induction of apoptosis in human MCF7 cells assessed as necrotic cells at 0.5 uM after 24 hrs by Annexin-V FITC/propidium iodide staining based flow cytometry (reference value: 0.102%). The data set is classed as functional.
The subject of data set [18] is MCF7. Put plainly: Induction of apoptosis in human MCF7 cells assessed as necrotic cells at 0.125 uM after 24 hrs by Annexin-V FITC/propidium iodide staining based flow cytometry (reference value: 0.102%). Format: functional.
Data set [19] relates to MCF7. Put plainly: Induction of apoptosis in human MCF7 cells assessed as necrotic cells at 0.25 uM after 24 hrs by Annexin-V FITC/propidium iodide staining based flow cytometry (reference value: 0.102%). The data set is classed as functional.
In data set [20] the test system is MCF7. Briefly: Induction of ROS generation in human MCF7 cells at 1 uM after 36 hrs by DCF-DA staining based flow cytometry (reference value: 3.77%). Format: functional. The gist of the method: as §3

Activity calls are given as the source filed them. No cut-off for these calls is given here.

As to `C=C1C(=O)[C@]23[C@H](OC(=O)/C=C/c4ccccc4)[C@H]1CC[C@H]2[C@]12C=CCC(C)(C)[C@H]1[C@H](O)[C@]3(O)OC2`, the outcome in data set [1] and in data set [13] was Active. The Activity is recorded as 58.07% in data set [2]; 9.55% in data set [4]; “Non-Toxic” in [5]; 9.32% in data set [7]; 69.7% in data set [9]; “Non-Toxic” in data set [11]. For the same compound, the Activity is given as 33.9% in data set [14]; 2.18% in data set [17]; 1.14% in [18]; 2.39% in data set [19]; 24.31% in [20]. Moreover, the IC50 (usually the point on the concentration scale where inhibition reaches its midpoint) in data set [3] is 13.6 µM; in data set [16] it was 2620 nM. The outcome in [6] and in [15] was inactive. The permeability result in [8] was “Permeable”. Moreover, the TGI result in data set [10] was “Active”. Moreover, in data set [12], the inhibition in vivo at 20 mg/kg/day was 69.8%.

The record behind these values is ChEMBL document CHEMBL3997810, “A Novel Potent Anticancer Compound Optimized from a Natural Oridonin Scaffold Induces Apoptosis and Cell Cycle Arrest through the Mitochondrial Pathway” (J Med Chem, 2017).
